# Bioassay records from PubChem.
# Hits are enriched below; roughly 4.5% of the tested compounds scored in any of these assays.
# AHR act – activates the human aryl hydrocarbon receptor | AID 2796 | AHR-responsive luciferase reporter cells, luminescence | activation, % at 5 µM | actives 2.5% (n = 320,000); in the data active = activation above about 47%;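 also: 0% = vehicle wells and 100% = reference agonist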
# PERK inh – blocks human PERK kinase; Q9NZJ5; CHO PERK-DD fusion, SEAP luminescence translation reporter; inhibition, % at 5.6 µM; actives 0.17% (n = 220,000);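 active = inhibition above the mean inhibition of all tested compounds plus 3 SD, set separately per screening campaign, cut at about 2.9% in these data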;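 also: PERK kinase domain activated by AP20187 dimerizer at 100 nM; 0% = DMSO with dimerizer and 100% = rapamycin at 8.4 µM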
# Target sequence (Q9NZJ5 whole entry, looked up, the tested form may be a part): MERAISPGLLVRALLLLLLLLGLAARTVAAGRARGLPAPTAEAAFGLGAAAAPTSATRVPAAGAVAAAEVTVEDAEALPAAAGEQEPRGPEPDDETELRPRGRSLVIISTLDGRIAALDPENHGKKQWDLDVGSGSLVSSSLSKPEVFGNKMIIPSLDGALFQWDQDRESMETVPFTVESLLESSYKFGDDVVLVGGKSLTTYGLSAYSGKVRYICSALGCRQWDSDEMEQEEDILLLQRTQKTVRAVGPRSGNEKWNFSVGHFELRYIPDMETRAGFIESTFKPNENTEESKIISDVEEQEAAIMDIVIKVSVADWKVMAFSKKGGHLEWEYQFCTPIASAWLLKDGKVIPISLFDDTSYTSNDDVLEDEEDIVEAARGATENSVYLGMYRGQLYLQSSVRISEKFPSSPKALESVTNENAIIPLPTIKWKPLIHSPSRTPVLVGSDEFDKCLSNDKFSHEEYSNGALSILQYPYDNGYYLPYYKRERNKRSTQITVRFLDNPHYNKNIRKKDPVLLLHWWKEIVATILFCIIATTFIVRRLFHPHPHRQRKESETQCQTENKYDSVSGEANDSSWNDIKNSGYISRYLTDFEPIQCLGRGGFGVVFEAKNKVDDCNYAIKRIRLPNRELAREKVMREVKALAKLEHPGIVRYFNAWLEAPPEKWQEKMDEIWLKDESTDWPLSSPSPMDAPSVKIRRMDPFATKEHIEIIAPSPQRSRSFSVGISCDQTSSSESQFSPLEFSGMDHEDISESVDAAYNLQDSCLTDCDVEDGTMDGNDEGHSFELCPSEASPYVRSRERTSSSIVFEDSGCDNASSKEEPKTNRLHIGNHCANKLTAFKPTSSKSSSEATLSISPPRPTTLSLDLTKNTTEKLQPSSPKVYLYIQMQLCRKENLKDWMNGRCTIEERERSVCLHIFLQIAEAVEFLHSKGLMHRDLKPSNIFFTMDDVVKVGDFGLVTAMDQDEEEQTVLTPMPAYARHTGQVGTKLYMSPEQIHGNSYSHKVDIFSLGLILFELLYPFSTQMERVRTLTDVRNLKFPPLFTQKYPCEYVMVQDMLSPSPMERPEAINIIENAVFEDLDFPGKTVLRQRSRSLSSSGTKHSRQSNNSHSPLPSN
# STAT1 activator – STAT1 signaling activation | NIH 3T3 STAT1-luciferase reporter, IFN-gamma, luminescence; 100% = IFN-gamma alone, no compound | activation (% of control), % at 5.5 µM | actives 2.6% (n = 200,000) | AID 932;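 active = activation above the screen-wide mean activation plus 3 SD, cut at about 130% in these data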;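 also: raw ratio to IFN-gamma control signal so 100% means no change and 0% no light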
# Mdm2 ligase inh – Mdm2 E3 ligase (human) inhibition; Q00987; cell-based MDM2 ubiquitination luciferase reporter, 2 h; 0 = plate control, 100 = twice control, blank-subtracted; signal enhancement, % at 5 µM; actives 0.11% (n = 210,000); AID 1230;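 active = signal enhancement of 30% or more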;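 also: luminescence tracks abundance of the self-degrading MDM2-luciferase fusion protein; higher signal means inhibition of MDM2 E3 ligase activity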
#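 Test system: mammalian cells stably expressing self-ubiquitinating, self-degrading MDM2 E3–luciferase fusion; Amount: 2000 cells in each well; Medium: DMEM; Schedule: 4 h settle plus 2 h compound, 37 °C; Technique: SteadyLite luciferase luminescence after 15 min room-temperature reagent incubation; Benchmarks: plate control and blank wells.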
# NF-kB expr up – raises NF-kB expression in human neuronal cells; NF-kB reporter expression; active compounds read high; fold change at 12.5 µM; actives 1.6% (n = 190,000); AID 1239; in the data active = fold change above about 3.3
# APP 5'UTR act – activates APP 5'UTR luciferase reporter; SH-SY5Y APP 5'UTR luciferase reporter, luminescence; zero percent = DMSO vehicle wells; activation, % at 2 µM; actives 1% (n = 190,000); AID 1276;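 active = activation above a set limit, based on mean plus 3 SD of controls, cut at about 140% in these data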
# Active calls of the source: *; nt = no result shown.
SMILES,AHR act,PERK inh,STAT1 activator,Mdm2 ligase inh,NF-kB expr up,APP 5'UTR act
C=CCC[C@@H](Cc1ccc(F)cc1)C(=O)OC[C@@H](NC(=O)[C@@H](CC=C)CC(=O)N(CCO)Cc1ccccc1)c1ccccc1,0.2,nt,nt,nt,nt,nt
Cc1cc(=O)oc2cc(OCC(=O)NCCCn3ccnc3)ccc12,3.8,nt,nt,nt,nt,nt
CC(C)OCCCNC(=O)C1CC(=O)N(CCc2ccccc2)C1 (stereo unspecified),1.4,nt,nt,nt,nt,nt
CC(=O)N1c2ccccc2C2(O)N=C(C)SC12 (stereo unspecified),51.0*,0.7,87.2,2.1,1.25,30.8
NNC(=O)c1cc2cc3ccccc3nc2s1,34.2,-0.3,136.2*,-11.7,1.58,3.5
C=CCn1c(-c2ccc(OC)cc2)csc1=Nc1c(C)n(C)n(-c2ccccc2)c1=O,1.4,-2.2,94.5,-6.6,0.69,2.4
COc1ccc(-n2nnnc2-c2ccccc2)cc1,-1.8,-1.2,98.8,0.7,1.35,-89.2
Cc1[nH]c2ccccc2c1N=Nc1c(C)n(C)n(-c2ccccc2)c1=O,32.0,0.7,82.4,3.8,1.02,14.8
CC1CC1c1ccc(/C=C(\C#N)C(=O)Nc2ccc(Cl)cc2Cl)o1 (stereo unspecified),5.2,1.9,98.4,-1.4,1.28,15.3
O=C1CCCC2=C1C(c1cccc(O)c1)c1c(ccc3ncccc13)N2 (stereo unspecified),22.2,-0.6,92.2,-7.6,1.44,12.3
COc1ccc(Cc2nnc(-c3cccc(C)c3)o2)cc1OC,49.4*,-1.0,99.9,-0.8,1.16,3.4
CCCc1nnc(SCC(=O)N2CCOCC2)n1C,1.7,1.4,106.5,7.5,nt,-7.6
N#C/C(=C\c1ccc(/C=C(/C#N)c2nn(CCO)c(N)c2C#N)cc1)c1nn(CCO)c(N)c1C#N,6.7,0.9,91.7,-24.2,1.02,10.2
N#Cc1c(SCc2nc3ccccc3[nH]2)nc2c(c1C(F)(F)F)CCC2,nt,-0.6,116.7,nt,nt,5.2
N#CCC(=O)Nc1ccc(C(=O)OCC(=O)N=c2sccn2Cc2ccccc2Cl)cc1,4.8,nt,nt,nt,nt,nt
Cc1[nH]c2ccc3ccccc3c2c(=O)c1C/C=C/Cl,47.2*,nt,nt,nt,nt,nt
COc1cc(NC(=O)c2ccc(Cl)cc2)c(Cl)cc1NC(=O)c1cccnc1,53.3*,nt,nt,nt,nt,nt
Cc1ccc(Nc2nc(N)nc(CSc3nccn3C)n2)c(C)c1,48.1*,-0.6,112.9,-8.1,1.59,47.1
Clc1ccc(/C=C/c2nc3ccccc3[nH]2)cc1,-15.5,-1.1,52.0,-9.3,3.8*,nt
NS(=O)(=O)c1ccc(N=NN2CCCCC2)cc1,9.3,0.5,119.7,-10.1,1.91,31.5
CCN(CC)C(=O)Cn1cc(C(=O)C(=O)N2CCN(C)CC2)c2ccccc21,5.9,nt,nt,nt,nt,nt
Cc1ccccc1C(=O)O/N=C(\N)c1ccncc1,1.9,0.4,133.1*,-14.8,1.93,37.2
C/C(=N\NC(=O)c1cc(C2CC2)nc2ccccc12)c1ccc(C)s1,50.6*,-0.9,106.0,-18.1,1.36,-3.2
O=C(CCC(=O)Nc1ccc(F)cc1)N/N=C/c1c[nH]c2ccccc12,50.3*,-0.1,98.3,-4.0,0.96,-12.4
O=C1Nc2c(ccc(Cl)c2Cl)C(=O)C1(F)c1ccccc1 (stereo unspecified),92.3*,-0.2,nt,-4.5,nt,nt
SMILES,AHR act,PERK inh,STAT1 activator,Mdm2 ligase inh,NF-kB expr up,APP 5'UTR act
c1ccc2[nH]c(CSc3ncnc4c3oc3ccccc34)nc2c1,52.8*,-1.7,91.8,-15.4,0.57,40.3
CC(C)C(NC=C1C(=O)OC(C)(C)OC1=O)C(=O)O (stereo unspecified),-1.1,0.1,101.3,-7.4,1.43,15.4
CCc1ccc2oc(-c3ccc(OC)cc3)cc(=Nc3cccc(C(=O)O)c3)c2c1,-12.2,-0.2,88.4,-15.0,7.19*,203.9*
Cc1ccc(-n2[nH]c(=O)c3cccnc32)cc1,63.7*,0.7,100.4,-17.0,1.3,5.4
CC/C(C)=N/NC(=S)NCc1ccco1,14.8,0.6,98.3,-5.7,1.14,20.0
CN(C)c1ccc(/C=C2/SC(=O)N(CCN=C3NS(=O)(=O)c4ccccc43)C2=O)cc1,8.0,0.8,133.2*,-9.1,1.36,35.2
Cc1ccsc1C(=O)OCc1nc2ccccc2c(=O)[nH]1,56.3*,-0.9,114.9,-9.2,1.34,4.4
Cc1ccc(NC2CCCN(C(=O)CCn3nccc3C)C2)cc1C (stereo unspecified),38.0,nt,nt,nt,nt,nt
N#Cc1cnn2c(C(F)(F)F)cc(-c3ccccc3)nc12,60.3*,nt,nt,nt,nt,nt
COc1ccc2nc(/N=C(\N)NC(=O)C(C)(C)C)nc(C)c2c1,7.5,-2.3,129.3*,-21.1,0.7,16.1
COc1cccc(-n2cc3c(=O)n(C)c(=O)n(C)c3c2)c1,58.6*,-0.6,114.2,-25.8,1.22,4.7
CC(=O)Nc1ccc(N/C=C/C(=O)c2ccc(C)o2)cc1,-2.3,-0.1,143.3*,-3.6,1.29,24.8
O=C(CSc1nnc(-c2ccc(O)cc2)o1)Nc1ccccc1,0.5,nt,nt,nt,nt,nt
C=CCn1c(SCC(=O)N(CC)C2CCS(=O)(=O)C2)nc2cc(C(=O)O)ccc2c1=O (stereo unspecified),-0.5,nt,nt,nt,nt,nt
CCOCC(=O)Nc1nc2ccc(C)cc2s1,-3.7,0.0,123.8,-7.5,3.44*,95.7
COc1ccc(NC(=O)c2ccccc2F)cc1Cl,1.9,-0.2,118.9,-19.2,4.32*,120.4
O=C(NNc1c2ccccc2nc2ccccc12)c1ccc(O)cc1O,3.5,0.0,113.1,-17.1,0.47,12.5
CCOC(=O)c1[nH]c2ccc(OC)cc2c1NC(C)=O,3.4,1.6,103.7,-6.1,1.04,9.4
COc1ccc(CCNc2oc(-c3ccc(C)cc3)nc2C#N)cc1OC,68.7*,0.6,94.3,-7.1,0.96,46.5
COc1ccc2c(c1)c(=O)oc1c(C)c(OC(C)C(=O)N[C@@H](Cc3c[nH]c4ccc(O)cc34)C(=O)O)ccc12 (stereo partly specified),0.3,nt,nt,nt,nt,nt
Cc1ccc(C(=O)NC(=S)Nc2cccnc2Cl)cc1,-2.5,nt,nt,nt,nt,nt
Cc1cc(=O)n2[nH]c(-c3ccc(C(C)(C)C)cc3)cc2n1,8.1,-0.6,105.6,-17.9,5.08*,16.0
CCOc1ccc2nc(NC(=O)CSC3=NCCS3)sc2c1,10.2,-1.7,129.0*,-8.2,3.06,45.8
CCCNS(=O)(=O)c1ccc(OCC(=O)Nc2ccc3c(c2)OCCO3)c(C)c1,1.7,nt,nt,nt,nt,nt
CC(O)C(NC(=O)OCc1ccccc1)C(=O)OCc1ccccc1 (stereo unspecified),-0.8,nt,nt,nt,nt,nt
SMILES,AHR act,PERK inh,STAT1 activator,Mdm2 ligase inh,NF-kB expr up,APP 5'UTR act
CCCNc1ncnc2c1cnn2-c1ccc(OC)cc1,nt,1.3,156.3*,-62.8,5.88*,192.9*
COc1ccc(-c2noc(-c3ccoc3C)n2)cc1OC,2.5,-0.4,142.6*,-8.0,3.58*,61.0
COc1cc(/C=N/n2c(C)n[nH]c2=S)ccc1OCc1ccc(F)cc1,-2.8,0.5,129.4*,2.6,2.03,49.2
c1ccc(-c2nnc(-c3cccc(-c4nnc(-c5ccccc5)o4)c3)o2)cc1,nt,0.6,105.8,nt,nt,-4.3
COc1ccc(N2CC(C(=O)Nc3c(C(N)=O)oc4ccccc34)CC2=O)cc1 (stereo unspecified),1.0,nt,nt,nt,nt,nt
O=C(CSc1nccn1-c1ncc(C(F)(F)F)cc1Cl)c1ccc(Br)cc1,36.0,0.7,130.4*,2.2,0.61,30.6
CN1CCN(CC(=O)Nc2ccccc2[N+](=O)[O-])CC1,5.0,1.3,105.0,-5.4,5.49*,10.3
CSc1nc(Sc2ccc(Cl)cc2)c2ccccc2n1,1.6,2.9*,93.8,-15.1,1.21,22.0
